{"source": "ChEMBL document CHEMBL2203151", "about": "“Cytotoxic alkaloids from the whole plants of Zephyranthes candida” (J Nat Prod, 2012)", "key": {"[1]": {"test_system": "HT-29", "test": "Cytotoxicity against human HT-29 cells after 48 hrs by MTT assay", "type": "functional, cell-based", "conditions": "HT-29, 48 h"}, "[2]": {"test_system": "HepG2", "test": "Cytotoxicity against human HepG2 cells after 48 hrs by MTT assay", "type": "functional, cell-based", "conditions": "HepG2, 48 h"}, "[3]": {"test_system": "K562", "test": "Cytotoxicity against human K562 cells after 48 hrs by MTT assay", "type": "functional, cell-based", "conditions": "K562, 48 h"}, "[4]": {"test_system": "A549", "test": "Cytotoxicity against human A549 cells after 48 hrs by MTT assay", "type": "functional, cell-based", "conditions": "A549, 48 h"}, "[5]": {"test_system": "HL-60", "test": "Cytotoxicity against human HL60 cells after 48 hrs by MTT assay", "type": "functional, cell-based", "conditions": "HL-60, 48 h"}, "[6]": {"test": "Cytotoxicity against human BEAS2B cells after 48 hrs by MTT assay", "type": "cell-based", "conditions": "BEAS-2B", "method_in_brief": "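Beas-2B immortalized, non-cancerous bronchial epithelial cells grown in RPMI-1640 or DMEM with 10% FBS, 5% CO2, 37°C. Cells were seeded and allowed to adhere 12 h before compound addition, then exposed for 48 h. DMSO negative and cisplatin positive controls were included. Viability was measured by MTT absorbance at 595 nm, and IC50 was calculated by the Reed–Muench method.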"}, "[7]": {"test_system": "K562", "test": "Selectivity index, ratio of IC50 for human BEAS2B cells to IC50 for human K562 cells", "type": "functional"}, "[8]": {"test": "Selectivity index, ratio of IC50 for human BEAS2B cells to IC50 for human HL60 cells", "type": "functional"}, "[9]": {"test_system": "HepG2", "test": "Selectivity index, ratio of IC50 for human BEAS2B cells to IC50 for human HepG2 cells", "type": "functional"}, "[10]": {"test_system": "HT-29", "test": "Selectivity index, ratio of IC50 for human BEAS2B cells to IC50 for human HT-29 cells", "type": "functional"}, "[11]": {"test_system": "A549", "test": "Selectivity index, ratio of IC50 for human BEAS2B cells to IC50 for human A549 cells", "type": "functional"}}, "data": [{"smiles": "CO[C@@H]1C=C[C@@]23c4cc5c(cc4CN(C[C@@H]2O)[C@H]3C1)OCO5", "note": "[(+)-HAEMANTHAMINE]", "values": [{"measurement": "IC50", "setting": "[1]", "value": 2.1, "unit": "µM"}, {"measurement": "IC50", "setting": "[2]", "value": 4.8, "unit": "µM"}, {"measurement": "IC50", "setting": "[3]", "value": 2.5, "unit": "µM"}, {"measurement": "IC50", "setting": "[4]", "value": 2.5, "unit": "µM"}, {"measurement": "IC50", "setting": "[5]", "value": 1.4, "unit": "µM"}]}, {"smiles": "COc1cc2c(c(OC)c1OC)[C@@H](OC)O[C@@H]1CC=C3CCN(C)[C@H]3[C@H]21", "values": [{"measurement": "IC50", "setting": "[1]", "value": "> 10", "unit": "µM"}, {"measurement": "IC50", "setting": "[2]", "value": "> 10", "unit": "µM"}, {"measurement": "IC50", "setting": "[3]", "value": "> 10", "unit": "µM"}, {"measurement": "IC50", "setting": "[4]", "value": "> 10", "unit": "µM"}, {"measurement": "IC50", "setting": "[5]", "value": "> 10", "unit": "µM"}]}, {"smiles": "Cn1c(=O)c2cc3c(cc2c2ccccc21)OCO3", "values": [{"measurement": "IC50", "setting": "[1]", "value": "> 10", "unit": "µM"}, {"measurement": "IC50", "setting": "[2]", "value": "> 10", "unit": "µM"}, {"measurement": "IC50", "setting": "[3]", "value": "> 10", "unit": "µM"}, {"measurement": "IC50", "setting": "[4]", "value": "> 10", "unit": "µM"}, {"measurement": "IC50", "setting": "[5]", "value": "> 10", "unit": "µM"}]}, {"smiles": "c1ccc2c(c1)ncc1cc3c(cc12)OCO3", "note": "[TRISPHAERIDINE]", "values": [{"measurement": "IC50", "setting": "[1]", "value": "> 10", "unit": "µM"}, {"measurement": "IC50", "setting": "[2]", "value": "> 10", "unit": "µM"}, {"measurement": "IC50", "setting": "[3]", "value": "> 10", "unit": "µM"}, {"measurement": "IC50", "setting": "[4]", "value": "> 10", "unit": "µM"}, {"measurement": "IC50", "setting": "[5]", "value": "> 10", "unit": "µM"}]}, {"smiles": "C/C=C/C=C/C(=O)N1C[C@H](C)NC[C@H]1C", "note": "[NIGRAGILLIN]", "values": [{"measurement": "IC50", "setting": "[1]", "value": "> 10", "unit": "µM"}, {"measurement": "IC50", "setting": "[2]", "value": "> 10", "unit": "µM"}, {"measurement": "IC50", "setting": "[3]", "value": "> 10", "unit": "µM"}, {"measurement": "IC50", "setting": "[4]", "value": "> 10", "unit": "µM"}, {"measurement": "IC50", "setting": "[5]", "value": "> 10", "unit": "µM"}]}, {"smiles": "CO[C@@H]1C=C[C@@]23c4cc5c(cc4CO[C@]2(O)CN(C)[C@H]3C1)OCO5", "note": "[TAZETTINE]", "values": [{"measurement": "IC50", "setting": "[1]", "value": "> 10", "unit": "µM"}, {"measurement": "IC50", "setting": "[2]", "value": "> 10", "unit": "µM"}, {"measurement": "IC50", "setting": "[3]", "value": "> 10", "unit": "µM"}, {"measurement": "IC50", "setting": "[4]", "value": "> 10", "unit": "µM"}, {"measurement": "IC50", "setting": "[5]", "value": "> 10", "unit": "µM"}]}, {"smiles": "CO[C@H]1C=C[C@@]23c4cc5c(cc4CN(C)[C@@H]2C(=O)N(C)[C@H]3C1)OCO5", "note": "(relative stereo)", "values": [{"measurement": "IC50", "setting": "[1]", "value": "> 10", "unit": "µM"}, {"measurement": "IC50", "setting": "[2]", "value": "> 10", "unit": "µM"}, {"measurement": "IC50", "setting": "[3]", "value": "> 10", "unit": "µM"}, {"measurement": "IC50", "setting": "[4]", "value": "> 10", "unit": "µM"}, {"measurement": "IC50", "setting": "[5]", "value": "> 10", "unit": "µM"}]}, {"smiles": "CO[C@@H]1C=C[C@@]23c4cc5c(cc4C(=O)O[C@H]2CN(C)[C@H]3C1)OCO5", "values": [{"measurement": "IC50", "setting": "[1]", "value": "> 10", "unit": "µM"}, {"measurement": "IC50", "setting": "[2]", "value": "> 10", "unit": "µM"}, {"measurement": "IC50", "setting": "[3]", "value": "> 10", "unit": "µM"}, {"measurement": "IC50", "setting": "[4]", "value": "> 10", "unit": "µM"}, {"measurement": "IC50", "setting": "[5]", "value": "> 10", "unit": "µM"}]}, {"smiles": "CN1Cc2cc3c(cc2-c2ccccc21)OCO3", "values": [{"measurement": "IC50", "setting": "[1]", "value": "> 10", "unit": "µM"}, {"measurement": "IC50", "setting": "[2]", "value": "> 10", "unit": "µM"}, {"measurement": "IC50", "setting": "[3]", "value": "> 10", "unit": "µM"}, {"measurement": "IC50", "setting": "[4]", "value": "> 10", "unit": "µM"}, {"measurement": "IC50", "setting": "[5]", "value": "> 10", "unit": "µM"}]}, {"smiles": "CCOC(=O)CCn1c(=O)c2cc3c(cc2c2ccccc21)OCO3", "values": [{"measurement": "IC50", "setting": "[6]", "value": "> 40", "unit": "µM"}, {"measurement": "IC50", "setting": "[1]", "value": "> 10", "unit": "µM"}, {"measurement": "IC50", "setting": "[2]", "value": "> 10", "unit": "µM"}, {"measurement": "IC50", "setting": "[3]", "value": "> 10", "unit": "µM"}, {"measurement": "IC50", "setting": "[4]", "value": "> 10", "unit": "µM"}, {"measurement": "IC50", "setting": "[5]", "value": "> 10", "unit": "µM"}]}, {"smiles": "CO[C@@H]1C=C[C@@]23c4cc5c(cc4C(O)[N+](C)(C[C@@H]2O)[C@H]3C1)OCO5.[Cl-]", "note": "(mixture of isomers)", "values": [{"measurement": "IC50", "setting": "[6]", "value": 3.7, "unit": "µM"}, {"measurement": "IC50", "setting": "[1]", "value": 1.2, "unit": "µM"}, {"measurement": "IC50", "setting": "[2]", "value": 1.5, "unit": "µM"}, {"measurement": "Ratio IC50", "setting": "[7]", "value": 3.7}, {"measurement": "Ratio IC50", "setting": "[8]", "value": 4.1}, {"measurement": "IC50", "setting": "[3]", "value": 1, "unit": "µM"}, {"measurement": "IC50", "setting": "[4]", "value": 1.1, "unit": "µM"}, {"measurement": "IC50", "setting": "[5]", "value": 0.91, "unit": "µM"}, {"measurement": "Ratio IC50", "setting": "[9]", "value": 2.5}, {"measurement": "Ratio IC50", "setting": "[10]", "value": 3.1}, {"measurement": "Ratio IC50", "setting": "[11]", "value": 3.4}]}, {"smiles": "O[C@H]1[C@H]2c3cc4c(cc3CN3CCC(=C[C@@H]1O)[C@H]23)OCO4", "note": "[LYCORINE]", "values": [{"measurement": "IC50", "setting": "[6]", "value": 4.9, "unit": "µM"}, {"measurement": "IC50", "setting": "[1]", "value": 3.2, "unit": "µM"}, {"measurement": "IC50", "setting": "[2]", "value": 3.7, "unit": "µM"}, {"measurement": "IC50", "setting": "[3]", "value": 2.3, "unit": "µM"}, {"measurement": "IC50", "setting": "[4]", "value": 1.9, "unit": "µM"}, {"measurement": "IC50", "setting": "[5]", "value": 1.6, "unit": "µM"}]}, {"smiles": "CCOC(=O)CCCn1c(=O)c2cc3c(cc2c2ccccc21)OCO3", "values": [{"measurement": "IC50", "setting": "[6]", "value": 36, "unit": "µM"}, {"measurement": "IC50", "setting": "[1]", "value": "> 10", "unit": "µM"}, {"measurement": "IC50", "setting": "[2]", "value": "> 10", "unit": "µM"}, {"measurement": "IC50", "setting": "[3]", "value": "> 10", "unit": "µM"}, {"measurement": "IC50", "setting": "[4]", "value": "> 10", "unit": "µM"}, {"measurement": "IC50", "setting": "[5]", "value": "> 10", "unit": "µM"}]}, {"smiles": "O=c1c2cc3c(cc2c2ccccc2n1CCc1ccccc1)OCO3", "values": [{"measurement": "IC50", "setting": "[6]", "value": 7.3, "unit": "µM"}, {"measurement": "IC50", "setting": "[1]", "value": 2.3, "unit": "µM"}, {"measurement": "IC50", "setting": "[2]", "value": 1.4, "unit": "µM"}, {"measurement": "Ratio IC50", "setting": "[7]", "value": 10}, {"measurement": "Ratio IC50", "setting": "[8]", "value": 9}, {"measurement": "IC50", "setting": "[3]", "value": 0.7, "unit": "µM"}, {"measurement": "IC50", "setting": "[4]", "value": 13, "unit": "µM"}, {"measurement": "IC50", "setting": "[5]", "value": 0.81, "unit": "µM"}, {"measurement": "Ratio IC50", "setting": "[9]", "value": 5.2}, {"measurement": "Ratio IC50", "setting": "[10]", "value": 3.2}, {"measurement": "Ratio IC50", "setting": "[11]", "value": 0.56}]}, {"smiles": "CC(C)CCn1c(=O)c2cc3c(cc2c2ccccc21)OCO3", "values": [{"measurement": "IC50", "setting": "[1]", "value": "> 10", "unit": "µM"}, {"measurement": "IC50", "setting": "[2]", "value": "> 10", "unit": "µM"}, {"measurement": "IC50", "setting": "[3]", "value": "> 10", "unit": "µM"}, {"measurement": "IC50", "setting": "[4]", "value": "> 10", "unit": "µM"}, {"measurement": "IC50", "setting": "[5]", "value": "> 10", "unit": "µM"}]}]}
